From PubChem BioAssay
Only some compounds are listed: those with a hit (about 2% of all), similar ones and a draw of the others.
EBV gp42 inh: Epstein-Barr virus gp42 inhibitors, primary screen, biochemical, uHTS, fluorescence polarization; AID 1085, 2008; 220,000 compounds, 0.42% hits; Glycoprotein 42 (Epstein-Barr virus (strain AG876)), Q1HVG2; inhibition, % (tested at 21.74 µM); Fluorescence polarization binding assay, mP read-out
Target sequence (Q1HVG2 whole entry, looked up): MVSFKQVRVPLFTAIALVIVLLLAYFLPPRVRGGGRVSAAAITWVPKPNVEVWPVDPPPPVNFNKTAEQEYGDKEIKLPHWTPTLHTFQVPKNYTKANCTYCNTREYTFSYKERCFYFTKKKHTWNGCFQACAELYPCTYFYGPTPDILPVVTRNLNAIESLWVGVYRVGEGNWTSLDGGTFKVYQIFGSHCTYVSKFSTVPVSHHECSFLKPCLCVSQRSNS
PKD1 inh: inhibitors of human PKD1 kinase, biochemical, fluorescence polarization | Serine/threonine-protein kinase D1 (Homo sapiens), Q15139 | PKD1 kinase fluorescence polarization assay | inhibition, % (test concentration not listed) | 200,000 compounds, 0.056% hits
RanGTP-Impb inh: inhibitors of RanGTP-importin-beta interaction, primary screen, biochemical, FRET, CFP-Ran, YFP-importin-beta, homogeneous; Ran GTPase (GTP-bound) - importin-beta complex; cell-free CFP-Ran/YFP-importin-beta FRET ratio; inhibition, % (test concentration not listed); 300,000 compounds, 1.1% hits;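 active means more than half of the replicate wells show a fall in the fluorescence ratio signal beyond about 16%, limit read from the data, passing the limit was not always enough; inconclusive means exactly half of the replicate wells pass the set limit; inactive means fewer than half of replicates pass the limit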;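 further: 0% = DMSO wells and 100% = Ran loaded with GDP instead of GTP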
Runt-CBFb FRET: inhibitors of RUNX1 Runt–CBFb binding, primary screen, biochemical, FRET, Cerulean-Runt, Venus-CBFb, uHTS; Cerulean-Runt/Venus-CBFb FRET ratio 530/480, 1 h; inhibition, % at 20 µM; 220,000 compounds, 0.46% hits; AID 1496, 2009;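 active means inhibition over about 50% at 20 µM in the single-dose screen, limit read from the data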;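 further: 0% = DMSO wells and 100% = excess unlabeled CBFb competitor control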
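Schedule: protein complex preformed 1 h, compound exposure 1 h, room temperature, dark; test system: Cerulean-labeled Runt domain protein; amount: 100 nM per protein; buffer or medium: Tris 50 mM pH 7.5, KCl, K2SO4, 0.01% BSA; read-out: loss of energy transfer signal; detection: FRET fluorescence; controls: 5 µM unlabeled CBFb as full-inhibition high control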
Runt-SMMHC FRET: inhibitors of RUNX1 Runt–CBFb-SMMHC binding, primary screen, biochemical, FRET, Cerulean-Runt, Venus-CBFb-SMMHC, uHTS | Runt-related transcription factor 1 (Homo sapiens) + Core-binding factor subunit beta … | Cerulean-Runt/Venus-CBFb-SMMHC FRET ratio 530/480, 1 h | inhibition, % at 20 µM | 220,000 compounds, 0.74% hits | AID 1434, 2008;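 active means mean inhibition across duplicate retests at 20 µM reaching about 50%, limit read from the data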;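 further: 0% = DMSO wells and 100% = wells with excess untagged CBFb-SMMHC; inhibitors lower the FRET ratio by blocking Runt binding to CBFb-SMMHC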
MEX-5 binding: MEX-5 zinc finger RNA-binding disruptors – biochemical, C. elegans, fluorescence polarization, MLPCN library, primary screen; Zinc finger protein mex-5 (Caenorhabditis elegans), Q9XUB2; MEX-5/FITC-TCR2 RNA binding; active compounds read low; activity score (negative = inhibition of binding), % at 10 µM; 300,000 compounds, 0.38% hits;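 active means inhibition past about -25% in most replicates, and total fluorescence under double the plate's negative control median, limit read from the data; inconclusive means replicates evenly split on the limit, or fluorescence at least double controls; inactive means too little inhibition in most replicates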;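 further: 0% = DMSO and -100% = 5 µM competing unlabeled TCR2 RNA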
Target sequence (Q9XUB2 whole entry, looked up): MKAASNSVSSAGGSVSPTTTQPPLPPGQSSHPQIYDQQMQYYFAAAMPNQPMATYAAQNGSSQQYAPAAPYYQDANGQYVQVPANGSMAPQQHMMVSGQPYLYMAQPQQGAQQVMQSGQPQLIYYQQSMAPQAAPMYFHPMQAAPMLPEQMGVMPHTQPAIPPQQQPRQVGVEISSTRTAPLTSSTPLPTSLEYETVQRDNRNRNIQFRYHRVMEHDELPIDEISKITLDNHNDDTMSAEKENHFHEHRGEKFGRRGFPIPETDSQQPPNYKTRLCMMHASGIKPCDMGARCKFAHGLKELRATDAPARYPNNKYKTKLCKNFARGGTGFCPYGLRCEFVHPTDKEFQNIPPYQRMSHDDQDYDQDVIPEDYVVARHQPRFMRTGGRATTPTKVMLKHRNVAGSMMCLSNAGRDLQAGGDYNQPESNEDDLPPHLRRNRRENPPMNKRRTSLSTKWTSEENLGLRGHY
The depositor's hits bear a star; i = inactive; ? = inconclusive; . = no result shown; + = active, no number. Unless noted, no stated cut-off is given here; in the data, active means inhibition above about 50%; inactive means the rest.

SMILES | EBV gp42 inh | PKD1 inh | RanGTP-Impb inh | Runt-CBFb FRET | Runt-SMMHC FRET | MEX-5 binding
Cc1cccn2c(=O)c3cc(C(=O)NC(C)c4ccccc4)c(=N)n(CCCn4ccnc4)c3nc12 (stereo not drawn) | -1 | . | + | 38 | 88* | -3
COc1ccc(CCNC(=O)c2ccc3c(=O)n(Cc4ccco4)c(=S)[nH]c3c2)cc1OC | -4 | -9 | -1 | 7 | -12 | -1
CCCCNC(=O)c1cc2c(=O)n3cccc(C)c3nc2n(CCN2CCOCC2)c1=N | -8 | -2 | 150* | 100* | 62* | -4
CCCCc1nnc(NC(=O)COc2ccc3c(C)cc(=O)oc3c2)s1 | -4 | . | -1 | -1 | 4 | 0
O=C1c2cccc3c(N4CCCCC4)ccc(c23)C(=O)N1c1ccc(O)cc1 | -7 | -5 | . | -363 | -175 | ?
COc1cc(-c2c(C(C)=O)c(C)nc3c2C(=O)c2ccccc2-3)cc(OC)c1OC | . | . | -8 | . | . | 0
CCOCCCNC(=O)/C(C#N)=C/c1ccc(-c2ccc(S(=O)(=O)N3CCOCC3)cc2)o1 | -7 | 6 | ? | 3 | 10 | 1
O=C(c1ccc(CS(=O)c2cccc(Cl)c2)o1)N1CCCCCC1 (stereo not drawn) | . | . | 0 | . | . | -8
O=Cc1c(Sc2ccccc2)nc2ccccn2c1=O | -19 | 3 | 0 | -2 | 0 | -2
COc1ccc2nc(SCC(=O)Nc3nonc3C)[nH]c2c1 | -8 | -7 | 4 | -1 | -1 | -32*
COc1cc(/C=C2\C(=N)N3N=C(S(C)(=O)=O)SC3=NC2=O)ccc1OS(=O)(=O)c1ccc(C)cc1 | . | . | 3 | . | . | -9
Cc1ccc(N(C(=O)CNC(=O)c2cccs2)C(C(=O)NC2CCCC2)c2ccncc2)cc1 (stereo not drawn) | . | . | -2 | . | . | 1
NS(=O)(=O)c1ccc(CCNC(=O)c2ccc3c(c2)OCCO3)cc1 | -1 | 0 | -2 | 1 | -3 | 0
CN(Cc1ccccc1)Cc1c(O)ccc2ccccc12 | . | . | 3 | . | . | -3
N#C/C(=C\c1ccncc1)c1nc2c(s1)CCCC2 | 9 | 3 | ? | 22 | 87* | -17
CN1/C(=C\C(=O)c2cccs2)C(C)(C)c2ccccc21 | -1 | 6 | 18* | 48 | 86* | 0
OC(CCc1ccncc1)COc1ccccc1 (stereo not drawn) | . | . | -1 | . | . | 0
CC(=O)c1cc2c(s1)-c1cc(F)ccc1OC2 | 19 | . | -39 | -54 | 88* | -4
COc1cc(NS(=O)(=O)c2ccc(N/C=C\C(=O)c3ccc(OC)c(OC)c3)cc2)nc(OC)n1 | -8 | -7 | 1 | 38 | 83* | 2
CCOC(=O)c1cc2c(=O)n3cccc(C)c3nc2n(CCCOC)c1=NC(=O)c1cccnc1 | 9 | -10 | 129* | 110* | 12 | -3
O=C1N=C(N2CCCCC2)S/C1=C/C1=Cc2ccccc2OC1 | -14 | 5 | -35 | 0 | -4 | -43*
COc1ccc(CNC(=O)COC(=O)c2cc(-c3ccc(Cl)s3)nc3ccccc23)cc1 | -34 | -9 | 17* | -2 | -6 | ?
O=c1c2ccccc2oc2ccc(NCCCn3ccnc3)cc12 | . | . | -9 | . | . | -27*
C[C@@H](CC#N)CN1CC[C@H](C(C)(C)C)CCC1=O | . | . | -1 | . | . | 0
Cc1ccccc1NS(=O)(=O)c1nnc(NC(=O)CC(C)C)s1 | . | . | -6 | . | . | 2
SMILES | EBV gp42 inh | PKD1 inh | RanGTP-Impb inh | Runt-CBFb FRET | Runt-SMMHC FRET | MEX-5 binding
Cc1n[nH]c(=S)c2nn(-c3cccc(Cl)c3)c(C)c12 | -21 | -13 | -39 | 1 | 2 | -32*
COc1ccccc1C(=O)NC(CCSC)C(=O)NCc1ccccn1 (stereo not drawn) | . | . | 2 | . | . | 1
O=C(N=Nc1c(O)[nH]c2ccc([N+](=O)[O-])cc12)c1cc(-c2ccccc2Cl)nc2ccccc12 | 73* | -27 | . | -6 | -21 | 1
Cc1nc(-c2nc(-c3c(C(=O)NNC(=O)c4ccc(Cl)cc4)noc3C)cs2)cs1 | -10 | . | 17* | 0 | -3 | -1
CN(C)c1ccnc2sc(C(=O)c3ccc(Br)cc3)c(N)c12 | 73* | -2 | 10 | 13 | 50 | -11
Cc1ccc(C)c(NC(=O)/C(C#N)=C/c2cn(CC(=O)NCc3ccco3)c3ccccc23)c1 | -28 | 0 | 98* | -47 | 44 | -1
CC(C)(C)C(=O)CSc1nc2c(c(-c3cccs3)c1C#N)CCC2 | -40 | -8 | 62* | 1 | 28 | 0
O=C(NCCCn1ccnc1)c1cc2c(ccc3ccccc32)o1 | 8 | -4 | 2 | -1 | 0 | 6
CN(Cc1ccccc1F)C(=O)CNC(=O)Cc1cccc2ccccc12 | . | . | -2 | . | . | 0
Cc1ccc(-c2c(C#N)c(N)n3c(nc4ccccc43)c2C#N)cc1 | -80 | -1 | -1 | 58* | 118* | .
Cn1c(=O)c(N)c2c3c(c(Br)ccc31)C(=O)c1ccccc1-2 | 171* | . | i | -9 | -183 | -39*
COc1ccc(CN(C(=O)c2snc(C(N)=O)c2N)C(C(=O)NC(C)(C)C)c2ccco2)cc1 (stereo not drawn) | -1 | -7 | ? | -5 | 2 | 0
COC(=O)C1=CN(C(C)C)C=C(C(=O)OC)C1c1cc2c(cc1Br)OCO2 | -8 | -10 | 30* | 12 | 118* | 0
Cc1[nH][nH]c(=O)c1C(c1ccc(O)c([N+](=O)[O-])c1)c1c(C)[nH][nH]c1=O | -3 | -6 | -2 | 1 | -4 | -48*
CSc1ccccc1NC(=O)CSc1nncs1 | -20 | 4 | 2 | 1 | 3 | 2
O=C(CSc1nc2cc(C(=O)O)ccc2c(=O)n1-c1ccc(F)cc1)Nc1ccc(F)c(F)c1F | . | . | -1 | . | . | -1
O=C(N/N=C/c1cc(Cl)c(O)c(Cl)c1)c1cc2c(ccc3ccccc32)o1 | . | . | 3 | . | . | 4
O=[N+]([O-])c1cc(-c2ccc(/C=N\n3cnnc3)o2)cc([N+](=O)[O-])c1 | . | . | 2 | . | . | -3
O=c1oc2cc(O)ccc2cc1-c1nc2c(s1)CCc1ccccc1-2 | 127* | -11 | . | 4 | 83* | .
Oc1cccc(/C=N/N2CCCCC2)c1O | . | . | 0 | . | . | -7
CC(OC(=O)CCN=C1NS(=O)(=O)c2ccccc21)C(=O)Nc1ccc(N(C)C)cc1 (stereo not drawn) | . | . | 1 | . | . | -3
CCOC(=O)c1ccc[n+](CC(=O)c2ccc(OC)cc2)c1 | 0 | 11 | 7 | -1 | -6 | 3
CC1CCc2nc(NC(=O)Nc3ccc4c(c3)OCO4)sc2C1 (stereo not drawn) | -10 | -12 | 0 | 12 | 10 | 1
CC(=O)Nc1ccc(NC2=CC(=O)CC(C)(C)C2)cc1 | -16 | -7 | 50* | 0 | -2 | 1
COCCn1c(-c2cccs2)nc2nc3ccccc3nc21 | -24 | . | 7 | 41 | 87* | -5
Cc1cccn2c(=O)c3cc(C(N)=S)c(=N)n(CCCN4CCOCC4)c3nc12 | 2 | -8 | -2 | 4 | 88* | -13
